Consider 14 compounds from PubChem BioAssay.

Experiment [1] is described as follows: inhibitors of TNFa-induced NFkB p65 translocation, primary screen, imaging, HUVEC, MLSMR starter and 10KST1 sets (AID 438;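 active means inhibition above 20% together with a positive visual image hit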;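 further: compound added about 3h40 before a 20 min TNFalpha stimulation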;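 on inhibition: signal is the nuclear over cytoplasmic p65 intensity ratio per well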). To be noted: HUVEC TNFa-induced p65 nuclear translocation; cell count: measured here: nuclei count (cytotoxicity indicator), at 2.08 µM; inhibition: at 2 µM, stronger effect = higher value, 0% TNFa-plus-vehicle, 100% no-TNFa wells.
Experiment [2] is described as follows: inhibitors of mutant huntingtin aggregation, primary screen, imaging, exon1htt(103Q)mCFP cells, high-content imaging (AID 483;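 active means visual image review flags a hit and inhibition of aggregation exceeds 20%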;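 further: compound exposure lasted 3 days before fixation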;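 on nuclei count: percent of the per-plate median nuclei count of sample wells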). To be noted: exon1htt(103Q)mCFP cell line, aggregate imaging, at 2 µM; inhibition of aggregation: stronger effect = higher value; nuclei count: measured here: cell count, toxicity.
A short description of experiment [3]: inhibitors of E-selectin induction by TNFa, primary screen, imaging, HUVEC, immunofluorescence, MLSMR starter and 10KST1 sets (AID 487;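 active means visually confirmed hit in the image check and inhibition above 20%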;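 on inhibition: signal is fraction of cell area covered by stained E-selectin grains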;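 on nuclei count: 100% = median nuclei count of all wells on the same plate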). To be noted: HUVEC TNFalpha-induced E-selectin immunofluorescence imaging, at 2 µM; inhibition: stronger effect = higher value; nuclei count: measured here: cell number, toxicity.
Experiment [4] has as its target Voltage-gated potassium channel subunit beta-2 (Rattus norvegicus) (UniProt P62483). Kind of experiment: KvBeta enzyme negative modulators, primary screen, biochemical, NADPH fluorescence (AID 622;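 active means fluorescence slope higher than the sample average by over 3 SD, cut at about -0.22 in these data, passing the limit was not always enough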;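 further: slope of raw intensity against log time taken from 70 to 1610 s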). To be noted: recombinant KvBeta, 4-cyanobenzaldehyde reduction, at 10 µM, stronger effect = higher value.
Experiment [5] shares this target. Description: KvBeta positive modulators, primary screen, biochemical, NADPH fluorescence (AID 623;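 active means NADPH fluorescence slope more negative than the mean of all samples by about 3 SD, 99.7% confidence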;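 further: fluorescence intensity change per second fitted from 20 to 320 s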). To be noted: Recombinant KvBeta, NADPH fluorescence decrease slope, 10 min; at 10 µM; stronger effect = lower value.
The target in experiment [6] is Muscarinic acetylcholine receptor M4 (Homo sapiens) (UniProt P08173). Description: compounds altering M4/GIRK thallium flux, either direction, primary screen, M4 allosteric agonist project, cell-based, HEK293 M4/GIRK, BTC-AM (AID 625).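 Further: thallium influx through GIRK channels coupled to M4 in HEK293 cells with BTC-AM dye.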 To be noted: at 10 µM, actives lie on both sides. An outline of the steps:
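Material – HEK293 cells with M4 receptor and GIRK channels · Buffer or medium – pH 7.3 thallium assay buffer · Doses – one dose, 10 µM final · Timing – cells overnight at 37 °C, BTC-AM loading 1 h, reads 2 min total · Measured by – kinetic fluorescence with BTC-AM dye · Controls – carbachol and DMSO controls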

Experiment [7] can be described thus: inhibitors of Sendai virus-induced IRF3 signaling, primary screen, TLR/RLR signaling modifier project, cell-based, Sendai virus stimulus, luciferase, 10K MLSCN set (AID 602276;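 active means inhibition at or above 50% at 10 µM; inactive means inhibition below 50%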;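 further: firefly luciferase from ISG56 promoter only with Renilla not read in this screen; 0% = Sendai virus plus DMSO and 100% = medium plus DMSO without virus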). To be noted: HEK293 RL24 IRF3 luciferase reporter, at 10 µM, stronger effect = higher value. For orientation: In a reporter assay the amount or activity of a reporter protein is the signal.
Experiment [8] in a line: inhibitors of poly I:C-induced TLR3 signaling, primary screen, cell-based, poly I:C stimulus, luciferase, 10K MLSCN set (AID 602277;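 active means inhibition of the reporter signal at or above 50%; inactive means inhibition below 50%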). To be noted: HEK293-TLR3 RL24 IRF3 luciferase reporter, at 10 µM, stronger effect = higher value.

Activity calls are given as the source filed them.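 How the source made its calls, unless noted: active means fluorescence slope after compound addition differing from the mean of all tested samples at 99.7% confidence, mostly higher but some lower; inactive means the rest.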

Muscarinic acetylcholine receptor M4 (Homo sapiens), sequence (P08173 whole entry, looked up): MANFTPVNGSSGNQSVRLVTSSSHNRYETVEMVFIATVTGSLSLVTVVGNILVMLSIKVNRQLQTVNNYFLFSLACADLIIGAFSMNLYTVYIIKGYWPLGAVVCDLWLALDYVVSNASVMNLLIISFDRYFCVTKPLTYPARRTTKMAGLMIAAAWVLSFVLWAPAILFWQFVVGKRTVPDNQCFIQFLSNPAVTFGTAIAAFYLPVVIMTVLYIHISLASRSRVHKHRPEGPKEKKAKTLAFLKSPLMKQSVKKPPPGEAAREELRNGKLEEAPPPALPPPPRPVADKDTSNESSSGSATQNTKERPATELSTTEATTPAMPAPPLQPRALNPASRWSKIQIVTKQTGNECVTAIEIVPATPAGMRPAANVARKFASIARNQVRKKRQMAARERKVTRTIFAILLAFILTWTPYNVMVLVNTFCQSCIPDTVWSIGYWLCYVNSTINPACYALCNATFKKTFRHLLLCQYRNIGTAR
Voltage-gated potassium channel subunit beta-2 (Rattus norvegicus), sequence (P62483 whole entry, looked up): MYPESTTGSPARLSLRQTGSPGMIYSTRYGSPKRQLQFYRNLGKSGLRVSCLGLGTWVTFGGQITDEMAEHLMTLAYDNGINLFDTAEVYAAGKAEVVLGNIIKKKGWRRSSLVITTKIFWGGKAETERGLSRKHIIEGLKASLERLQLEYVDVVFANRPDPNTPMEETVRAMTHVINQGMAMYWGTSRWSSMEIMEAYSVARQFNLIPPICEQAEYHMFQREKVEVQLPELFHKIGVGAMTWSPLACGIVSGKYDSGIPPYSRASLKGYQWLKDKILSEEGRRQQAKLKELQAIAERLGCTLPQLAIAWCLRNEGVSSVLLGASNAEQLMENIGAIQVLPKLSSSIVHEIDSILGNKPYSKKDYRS

A word on the inhibition: it is the change of the read-out against control, counted positive when it falls. With `Cc1coc(NC(=O)CSc2nc(-c3ccncc3)cc(C(F)(F)F)c2C#N)n1`, the cell count in experiment [1] came out at 740. In addition, the inhibition is -7.9% (inactive) in experiment [1], -29.3% (inactive) in experiment [3], 5.59% (inactive) in experiment [7] and 8.54% (inactive) in experiment [8]. Also, the inhibition of aggregation in experiment [2] is 16.1% (inactive). Also, the nuclei count in experiment [2] worked out at 86.8%; in experiment [3], 115%. The fluorescence slope was -0.471 (inactive) in experiment [4] and 0.00557 (inactive) in experiment [6]. Moreover, the NADPH fluorescence slope in experiment [5] is -2.9e-05 (inactive).

Consider `CN(C)Cc1c(O)ccc2oc(Cc3ccccc3)cc12`, for which the cell count in experiment [1] is 676. Further, the inhibition in experiment [1] is -9.1% (inactive); in experiment [3], -12.9% (inactive); in experiment [7], 22.6% (inactive); in experiment [8] it was 22.2% (inactive). Also, in experiment [2], the inhibition of aggregation is 14.8% (inactive). Moreover, the nuclei count turned out to be 65.8% in experiment [2] and 104% in experiment [3]. Also, the fluorescence slope in experiment [4] is -0.533 (inactive); in experiment [6], 0.00447 (inactive). Besides, the NADPH fluorescence slope in experiment [5] was -6.9e-06 (inactive).

In the case of `O=C1CSC(c2cccc(F)c2)N1c1ccccc1F` (centres undefined), the cell count in experiment [1] came to 650. The inhibition is -15.7% (inactive) in experiment [1], -120% (inactive) in experiment [3], 15% (inactive) in experiment [7] and 18.1% (inactive) in experiment [8]. Also, the inhibition of aggregation in experiment [2] was 36.5% (inactive). For the same compound, the nuclei count in experiment [2] amounted to 118%; in experiment [3] it was 100%. Moreover, the fluorescence slope in experiment [4] was -0.614 (inactive); in experiment [6], 0.00376 (inactive). In experiment [5], the NADPH fluorescence slope was 6.1e-06 (inactive).

Turning to `COc1ccccc1-n1nnnc1SCc1ccccc1`, the cell count in experiment [1] stood at 211. The inhibition was -1.5% (inactive) in experiment [1], -25.5% (inactive) in experiment [3], 13% (inactive) in experiment [7] and 16.5% (inactive) in experiment [8]. Further, the inhibition of aggregation in experiment [2] was 6.5% (inactive). Moreover, the nuclei count in experiment [2] was found to be 108%; in experiment [3], 92.6%. Moreover, the fluorescence slope in experiment [4] was -0.51 (inactive); in experiment [6], 0.00333 (inactive). Moreover, the NADPH fluorescence slope in experiment [5] is -2.7e-05 (inactive).

In the case of `COc1cc(C(=O)Nc2ccc3c(c2)C(=O)N(CCC(=O)O)C3=O)cc(OC)c1OC`, the cell count in experiment [1] amounted to 469. The inhibition was 2% (inactive) in experiment [1], -37.8% (inactive) in experiment [3], 12.6% (inactive) in experiment [7] and 18% (inactive) in experiment [8]. Also, the inhibition of aggregation in experiment [2] was 4.8% (inactive). In addition, the nuclei count in experiment [2] stood at 89.5%; in experiment [3], 87.3%. For the same compound, the fluorescence slope in experiment [4] is -0.488 (inactive); in experiment [6] it was 0.00491 (inactive). The NADPH fluorescence slope in experiment [5] is -4.2e-05 (inactive).

Take `Cc1ccc(-c2nnn(CC(=O)NC3CC4CCC3C4)n2)cc1` (centres undefined): the cell count in experiment [1] came to 239. For the same compound, the inhibition in experiment [1] was -5% (inactive); in experiment [3] it was 3.6% (inactive); in experiment [7], 7.26% (inactive); in experiment [8], -0.548% (inactive). Besides, the inhibition of aggregation in experiment [2] is 15.8% (inactive). The nuclei count in experiment [2] was 77.6%; in experiment [3], 102%. Besides, the results for the fluorescence slope in experiment [4] and in experiment [6] were -0.563 (inactive) and 0.00799 (inactive), respectively. In addition, the NADPH fluorescence slope in experiment [5] was -4.4e-05 (inactive).

For `COc1ccc(C2NC(c3ccc(OC)c(OC)c3OC)C(C)C(=O)C2C)c(OC)c1OC` (centres undefined), the cell count in experiment [1] was determined as 663. Further, the inhibition was -16.3% (inactive) in experiment [1], -142% (inactive) in experiment [3], 14.8% (inactive) in experiment [7] and 25.4% (inactive) in experiment [8]. For the same compound, in experiment [2], the inhibition of aggregation is 2.6% (inactive). For the same compound, the nuclei count in experiment [2] is 141%; in experiment [3], 104%. Moreover, the fluorescence slope is -0.474 (inactive) in experiment [4] and 0.00551 (inactive) in experiment [6]. Besides, the NADPH fluorescence slope in experiment [5] was -2.1e-05 (inactive).

`O=C(Nc1ccc(CN2CCCCC2)cc1)c1ccc2c(c1)OCO2`: the cell count in experiment [1] is 438. Further, the inhibition is -12.8% (inactive) in experiment [1], -0.6% (inactive) in experiment [3], -5.51% (inactive) in experiment [7] and -5.01% (inactive) in experiment [8]. In addition, the inhibition of aggregation in experiment [2] is 15.1% (inactive). Further, the nuclei count in experiment [2] came out at 102%; in experiment [3], 73.6%. Moreover, the fluorescence slope is -0.473 (inactive) in experiment [4] and 0.00547 (inactive) in experiment [6]. Also, the NADPH fluorescence slope in experiment [5] is -1.5e-05 (inactive).

Consider `O=C(COC(=O)C1(c2ccccc2F)CCCC1)NC1CCS(=O)(=O)C1` (centres undefined), for which the cell count in experiment [1] came out at 804. For the same compound, the inhibition in experiment [1] was -6.9% (inactive); in experiment [3] it was -14.4% (inactive); in experiment [7] it was -1.97% (inactive); in experiment [8], 9.43% (inactive). Further, the inhibition of aggregation in experiment [2] is -2.4% (inactive). For the same compound, the nuclei count turned out to be 124% in experiment [2] and 106% in experiment [3]. Further, the fluorescence slope was -0.578 (inactive) in experiment [4] and 0.00752 (inactive) in experiment [6]. In addition, in experiment [5], the NADPH fluorescence slope was -7.2e-06 (inactive).

Regarding `Cc1ccc(SCCC(=O)N(C)C)cc1`, in experiment [1], the cell count worked out at 637. Moreover, the inhibition in experiment [1] was -8.6% (inactive); in experiment [3] it was -143% (inactive); in experiment [7], -10.8% (inactive); in experiment [8] it was -52.8% (inactive). In addition, the inhibition of aggregation in experiment [2] was 10.5% (inactive). In addition, the nuclei count worked out at 89.8% in experiment [2] and 103% in experiment [3]. Besides, the fluorescence slope in experiment [4] is -0.459 (inactive); in experiment [6], 0.00561 (inactive). Moreover, the NADPH fluorescence slope in experiment [5] is -2.6e-05 (inactive).

For the compound `COC(=O)C1(C)NC(c2ccco2)C2C(=O)N(c3ccc(C)cc3)C(=O)C21` (centres undefined), the cell count in experiment [1] was 560. Also, the inhibition in experiment [1] is -17.5% (inactive); in experiment [3], -40.3% (inactive); in experiment [7], 14.7% (inactive); in experiment [8], 17.2% (inactive). Further, in experiment [2], the inhibition of aggregation is -8.7% (inactive). For the same compound, the nuclei count was found to be 113% in experiment [2] and 114% in experiment [3]. Besides, the fluorescence slope in experiment [4] was -0.318 (inactive); in experiment [6], 0.00521 (inactive). The NADPH fluorescence slope in experiment [5] was -3.5e-05 (inactive).

On to `O=C(NCCCN1CCOCC1)C1CC(=O)N(CCc2ccccc2)C1` (centres undefined), for which, in experiment [1], the cell count worked out at 295. Also, the inhibition in experiment [1] is -1% (inactive); in experiment [3], -88% (inactive); in experiment [7], 15.2% (inactive); in experiment [8], 22.3% (inactive). The inhibition of aggregation in experiment [2] is 0.4% (inactive). For the same compound, the nuclei count in experiment [2] is 104%; in experiment [3], 117%. Further, the fluorescence slope in experiment [4] was -0.545 (inactive); in experiment [6], 0.00479 (inactive). The NADPH fluorescence slope in experiment [5] was 1.7e-05 (inactive).

`CC(C)Oc1cccc(-c2cc(C(=O)N3CCN(S(C)(=O)=O)CC3)c3ccccc3n2)c1`: the cell count in experiment [1] was 638. For the same compound, the inhibition was 11.6% (inactive) in experiment [1], -49% (inactive) in experiment [3], -23% (inactive) in experiment [7] and -35.2% (inactive) in experiment [8]. For the same compound, the inhibition of aggregation in experiment [2] was 11.2% (inactive). The nuclei count in experiment [2] was 108%; in experiment [3] it was 95%. Further, the results for the fluorescence slope in experiment [4] and in experiment [6] were -0.454 (inactive) and 0.00711 (inactive), respectively. In addition, the NADPH fluorescence slope in experiment [5] is 2e-05 (inactive).

In the case of `COc1ccccc1CNS(=O)(=O)c1cccc(S(=O)(=O)N2CCOCC2)c1`, the cell count in experiment [1] worked out at 676. In addition, the inhibition in experiment [1] is 25.1% (inactive); in experiment [3], 19.5% (inactive); in experiment [7], 10.7% (inactive); in experiment [8], 19.2% (inactive). Besides, the inhibition of aggregation in experiment [2] is 7.8% (inactive). Also, the nuclei count turned out to be 116% in experiment [2] and 117% in experiment [3]. For the same compound, the fluorescence slope is -0.401 (inactive) in experiment [4] and 0.00588 (inactive) in experiment [6]. Moreover, the NADPH fluorescence slope in experiment [5] was 2.6e-05 (inactive).
